Measured values from ChEMBL document CHEMBL4765374, “8-Alkynyl-3-nitroimidazopyridines display potent antitrypanosomal activity against both T. b. brucei and cruzi” (Eur J Med Chem, 2020).

Key:
[1] = Solubility of the compound in aqueous medium at highest dose; assay type: physicochemical; conditions: buffer
[2] = system: Trypanosoma brucei brucei; experiment: […] activity against Trypanosoma brucei brucei AnTat 1.9 measured after 74 hrs by Alamar blue assay; assay type: functional, organism-based; conditions: AnTat 1.9, 74 h
How it was run: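 Bloodstream T. b. brucei AnTat 1.9 grown at 37 °C, 5% CO₂ in MEM with Earle's salts plus mercaptoethanol, L-cysteine, bathocuproine sulfate and 20% heat-inactivated horse serum. Seeded at 2000 parasites/100 µL and exposed in duplicate to compounds in DMSO for 69 h. Alamar Blue then added for 5 h, fluorescence read at ex 530/em 590 nm. EC50 by nonlinear regression from three independent experiments.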

[3] = system: Leishmania donovani; experiment: Antileishmanial activity against Leishmania donovani MHOM/IN/00/DEVI promastigotes assessed as inhibition of metabolic activity measured after 72 hrs by MTT assay; assay type: functional, organism-based
How it was run: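 L. donovani MHOM/IN/00/DEVI promastigotes grown in Schneider's medium with 20% FCS at 27 °C. Log-phase parasites at 10⁶/mL were exposed in duplicate to serial compound concentrations in DMSO (final <0.5%) for 72 h at 27 °C. MTT was added for 4 h and absorbance read at 570 nm. EC50 from non-linear regression, mean of at least three independent experiments.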

[4] = Cytotoxicity against human HepG2 cells assessed as reduction in cell viability after 72 hrs by MTT assay; assay type: cell-based
[5] = Selectivity index, ratio of CC50 for human HepG2 cells to EC50 for Trypanosoma brucei brucei AnTat 1.9; assay type: toxicity; conditions: read-out: Selectivity Index
[6] = Selectivity index, ratio of CC50 for cytotoxicity against human HepG2 cells to EC50 for antileishmanial activity against Leishmania donovani MHOM/IN/00/DEVI promastigotes; assay type: toxicity, cell-based; conditions: read-out: Selectivity Index
[7] = system: Leishmania donovani; experiment: Antileishmanial activity against Leishmania donovani BOB (MHOM/SD/62/1S-CL2D) promastigotes overexpressing NTR2 incubated for 72 hrs by resazurin dye based assay; assay type: functional, organism-based
How it was run: (§1)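 Clonal L. donovani LdBOB promastigotes grown at 26 °C in modified M199; NTR1- and NTR2-overexpressing lines maintained with nourseothricin (100 µg/mL). Triplicate 10 mL cultures seeded at 5×10^4 parasites/mL with drug for 72 h; 200 µL aliquots then given 50 µM resazurin, fluorescence (ex 528/em 590 nm) after 4 h more. EC50 from slope-factor equation; experiments repeated at least twice, mean plus standard deviation.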

[8] = system: Leishmania donovani; experiment: Antileishmanial activity against wild type Leishmania donovani BOB (MHOM/SD/62/1S-CL2D) promastigotes incubated for 72 hrs by resazurin dye based assay; assay type: functional, organism-based; how it was run: as §1
[9] = system: Leishmania donovani; experiment: Antileishmanial activity against Leishmania donovani BOB (MHOM/SD/62/1S-CL2D) promastigotes overexpressing NTR1 incubated for 72 hrs by resazurin dye based assay; assay type: functional, organism-based; how it was run: as §1
[10] = system: Trypanosoma brucei brucei; experiment: Antitrypanosomal activity against bloodstream form of wild type Trypanosoma brucei brucei S427 trypomastigotes incubated for 72 hrs; assay type: functional, organism-based; conditions: S427, 72 h
How it was run: (§2)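 Bloodstream-form T. brucei 'single marker' S427 cultured at 37 °C in HMI9-T with 2.5 µg/mL G418. The NTR1-overexpressing line was kept with 2.5 µg/mL phleomycin and induced with 1 µg/mL tetracycline 48 h before testing. Triplicate cultures seeded at 1×10^5 cells/mL with inhibitor. Cell densities counted after 72 h. EC50 from slope-factor equation.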

[11] = system: Trypanosoma brucei brucei; experiment: Antitrypanosomal activity against bloodstream form of Trypanosoma brucei brucei S427 trypomastigotes overexpressing NTR incubated for 72 hrs; assay type: functional, organism-based; conditions: S427, 72 h; how it was run: as §2
[12] = system: THP-1; experiment: Cytotoxicity against human THP-1 cells assessed as reduction in cell viability after 72 hrs by MTT assay; assay type: functional
How it was run: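 THP-1 cells at 5×10⁴ cells/mL in complete RPMI were exposed in duplicate to compounds in DMSO (final <0.5%) for 72 h at 37 °C. MTT at 0.5 mg/mL for 2 h, formazan dissolved in DMSO, absorbance read at 570 nm with 630 nm reference. CC50 from the dose-response curve, mean of three independent experiments.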

SMILES | solubility [1] | EC50 [2] | EC50 [3] | CC50 at 72 h [4] | selectivity ratio [5] | selectivity ratio [6] | other results
O=[N+]([O-])c1c(CS(=O)(=O)c2ccccc2)nc2c(Br)cc(Br)cn12 | Insoluble | 2900 nM | 1800 nM | > 31000 nM |  |  | 
O=[N+]([O-])c1c(CS(=O)(=O)c2ccccc2)nc2c(-c3ccncc3)cc(Cl)cn12 |  | 250 nM | 1200 nM | > 50000 nM |  |  | 
O=[N+]([O-])c1c(CS(=O)(=O)c2ccccc2)nc2c(Sc3ccc(Cl)cc3)cc(Cl)cn12 |  | 1300 nM | 1000 nM |  | > 76.9 |  | 
COc1cccc(C#Cc2cc(Cl)cn3c([N+](=O)[O-])c(CS(=O)(=O)c4ccccc4)nc23)c1 | Insoluble |  |  | > 3900 nM |  |  | 
CC(O)C#Cc1cc(Cl)cn2c([N+](=O)[O-])c(CS(=O)(=O)c3ccccc3)nc12 (configuration not stated) |  | 40 nM | 4700 nM | 44200 nM | 1100 | 9.4 | 
COc1ccc(C#Cc2cc(Cl)cn3c([N+](=O)[O-])c(CS(=O)(=O)c4ccccc4)nc23)cc1 | Insoluble |  |  | > 3900 nM |  |  | 
CCC(O)CC#Cc1cc(Cl)cn2c([N+](=O)[O-])c(CS(=O)(=O)c3ccccc3)nc12 (configuration not stated) | Insoluble | 40 nM | 1600 nM | > 62500 nM | > 1560 | > 39.1 | EC50 [7]: 8500 nM; EC50 [8]: 7300 nM; EC50 [9]: 400 nM; EC50 [10]: 200 nM; EC50 [11]: 66.3 nM
O=[N+]([O-])c1c(CS(=O)(=O)c2ccccc2)nc2c(C#Cc3ccc(CO)cc3)cc(Cl)cn12 | Insoluble | 160 nM | 1600 nM | > 15600 nM | > 97.5 | > 9.8 | 
O=[N+]([O-])c1c(CS(=O)(=O)c2ccccc2)nc2c(C#CCOc3ccccc3)cc(Cl)cn12 |  | 160 nM | 1300 nM | 8400 nM | 52.5 | 6.5 | 
O=[N+]([O-])c1c(CS(=O)(=O)c2ccccc2)nc2c(C#Cc3ccccc3)cc(Cl)cn12 | Insoluble |  |  | > 3900 nM |  |  | 
O=[N+]([O-])c1c(CS(=O)(=O)c2ccccc2)nc2c(C#Cc3cccs3)cc(Cl)cn12 | Insoluble |  |  | > 3900 nM |  |  | 
O=[N+]([O-])c1c(CS(=O)(=O)c2ccccc2)nc2c(C#Cc3cccc(F)c3)cc(Cl)cn12 | Insoluble |  |  | > 3900 nM |  |  | 
O=[N+]([O-])c1c(CS(=O)(=O)c2ccccc2)nc2c(C#CCO)cc(Cl)cn12 |  | 120 nM | 3900 nM | 10100 nM | 84.2 | 2.6 | 
CC(O)(C#Cc1cc(Cl)cn2c([N+](=O)[O-])c(CS(=O)(=O)c3ccccc3)nc12)c1ccccc1 (configuration not stated) |  | 130 nM | 1000 nM | 18800 nM | > 145 | 18.8 | 
O=[N+]([O-])c1c(CS(=O)(=O)c2ccccc2)nc2c(C#CC3(O)CCCCC3)cc(Cl)cn12 | Insoluble | 100 nM | 1000 nM | > 25000 nM | > 250 | > 25 | 
O=[N+]([O-])c1c(CS(=O)(=O)c2ccccc2)nc2c(C#Cc3ccccc3F)cc(Cl)cn12 | Insoluble |  |  | > 3900 nM |  |  | 
O=[N+]([O-])c1c(CS(=O)(=O)c2ccccc2)nc2c(C#CC3(O)CCCC3)cc(Cl)cn12 | Insoluble | 100 nM | 1700 nM | > 31300 nM | > 313 | > 18.4 | 
COc1ccccc1C#Cc1cc(Cl)cn2c([N+](=O)[O-])c(CS(=O)(=O)c3ccccc3)nc12 | Insoluble |  |  | > 3900 nM |  |  | 
Nc1c(CS(=O)(=O)c2ccccc2)nc2c(C#CCCO)cc(Cl)cn12 | Insoluble | 6800 nM | > 62500 nM | > 62500 nM | > 9.2 |  | 
O=[N+]([O-])c1c(CS(=O)(=O)c2ccccc2)nc2c(C#Cc3ccc(F)cc3)cc(Cl)cn12 | Insoluble |  |  | > 3900 nM |  |  | 
CC(C)(O)C#Cc1cc(Cl)cn2c([N+](=O)[O-])c(CS(=O)(=O)c3ccccc3)nc12 | Insoluble | 120 nM | 3000 nM | > 62500 nM | > 521 | > 20.8 | 
Nc1ccc(C#Cc2cc(Cl)cn3c([N+](=O)[O-])c(CS(=O)(=O)c4ccccc4)nc23)cc1 | Insoluble |  |  | > 3900 nM |  |  | 
O=[N+]([O-])c1c(CS(=O)(=O)c2ccccc2)nc2c(C#Cc3cccnc3)cc(Cl)cn12 | Insoluble |  |  | > 3900 nM |  |  | 
O=C(Cn1ccnc1[N+](=O)[O-])NCc1ccccc1 [BENZNIDAZOLE] |  |  |  |  |  |  | CC50 [12]: > 200000 nM
COc1cccc2c1C(=O)c1c(O)c3c(c(O)c1C2=O)C[C@@](O)(C(=O)CO)C[C@@H]3O[C@H]1C[C@H](N)[C@H](O)[C@H](C)O1 [DOXORUBICIN] |  |  |  |  |  |  | CC50 [12]: 700 nM
NCCCC(N)(C(=O)O)C(F)F (configuration not stated) [EFLORNITHINE] |  |  |  | > 100000 nM | > 7.5 |  | 
CSc1ccc(OCc2ncc([N+](=O)[O-])n2C)cc1 [FEXINIDAZOLE] |  | 600 nM | 1200 nM |  |  |  | CC50 [12]: > 200000 nM
CCCCCCCCCCCCCCCCOP(=O)([O-])OCC[N+](C)(C)C [MILTEFOSINE] |  |  |  |  |  |  | CC50 [12]: 35000 nM
CC1CS(=O)(=O)CCN1/N=C/c1ccc([N+](=O)[O-])o1 (configuration not stated) [NIFURTIMOX] |  | 2600 nM |  | 45200 nM | 17.4 |  | 
Cc1ccc(C(=O)Nc2ccc(S(=O)(=O)O)c3cc(S(=O)(=O)O)cc(S(=O)(=O)O)c23)cc1NC(=O)c1cccc(NC(=O)Nc2cccc(C(=O)Nc3cc(C(=O)Nc4ccc(S(=O)(=O)O)c5cc(S(=O)(=O)O)cc(S(=O)(=O)O)c45)ccc3C)c2)c1 [SURAMIN] |  |  |  | > 100000 nM |  |  | 
